Screening data (PubChem BioAssay)
NR3A LBD binder = NR3A (human) ligand-binding domain modulation; AID 1259313; 340,000 compounds, 2.5% hits; NR3A LBD differential scanning fluorimetry, Tm shift; 0% = protein alone, 100% = glycine-bound protein; Tm shift relative to glycine control, % at 25 µM;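 active = melting temperature shift of at least 10% of the positive control shift, at one fixed dose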
PAFAH1B2 FP inh = PAFAH1B2 (human) inhibition; recombinant PAFAH1B2, FP-rhodamine activity probe, fluorescence polarization; inhibition, % at 3.39 µM; 340,000 compounds, 1.2% hits; AID 492953;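 active = inhibition above the mean of all tested compounds plus 3 SD, cut at about 24% in these data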;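 also: 0% = enzyme with DMSO and 100% = wells lacking PAFAH1B2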
pPAFAH FP inh = inhibitors of human plasma PAF acetylhydrolase (pPAFAH) | inhibition, % at 3.39 µM | Q13093 | 330,000 compounds, 1.5% hits | recombinant pPAFAH, FP-rhodamine probe fluorescence polarization;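 active = inhibition above the mean inhibition across the screen plus 3 SD, cut at about 25% in these data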;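 also: inhibitors block binding of the rhodamine activity-based probe so polarization drops; 0% = enzyme with DMSO and 100% = wells lacking pPAFAH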
Target sequence (Q13093 whole entry, looked up): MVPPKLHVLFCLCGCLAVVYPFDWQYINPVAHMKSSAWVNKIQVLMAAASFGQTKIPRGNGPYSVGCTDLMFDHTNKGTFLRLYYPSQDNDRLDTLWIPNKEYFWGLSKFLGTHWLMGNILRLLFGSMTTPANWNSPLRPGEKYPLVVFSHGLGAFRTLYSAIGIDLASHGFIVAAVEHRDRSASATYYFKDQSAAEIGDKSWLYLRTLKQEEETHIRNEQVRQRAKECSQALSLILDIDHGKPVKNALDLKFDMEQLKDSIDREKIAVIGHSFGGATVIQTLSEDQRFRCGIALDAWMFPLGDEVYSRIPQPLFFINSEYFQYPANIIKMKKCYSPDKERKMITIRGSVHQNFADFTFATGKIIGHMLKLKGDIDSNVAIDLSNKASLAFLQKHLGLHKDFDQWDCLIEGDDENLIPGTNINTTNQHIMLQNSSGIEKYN
PAFAH1B3 FP inh = PAFAH1B3 (human) inhibition | Q15102 | 340,000 compounds, 0.28% hits | recombinant PAFAH1B3, FP-rhodamine probe, fluorescence polarization | AID 492972 | inhibition, % at 3.39 µM;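 active = inhibition above the screen-wide average of all tested compounds plus 3 SD, cut at about 25% in these data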;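 also: 0% = enzyme with DMSO only and 100% = wells lacking PAFAH1B3 protein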
UCH37 inh = inhibitors of human deubiquitinating enzyme UCH37 | inhibition, % (concentration not given with the values) | Q9Y5K5 | purified proteasome/UCH37, Ub-AMC cleavage fluorescence | 330,000 compounds, 0.33% hits;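 active = mean inhibition over replicate wells above about 20%, limit read from the data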;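 also: 0% = compound-free wells with enzyme and 100% = wells lacking proteasome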
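Material: Human UCH37 enzyme supplied as purified proteasome complex | Schedule: 30 min compound-proteasome preincubation then 25 min substrate reaction, room temperature | Detection: AMC fluorescence from Ub-AMC cleavage, excitation 355 nm, emission 460 nm | Benchmarks: Wells without proteasome as full block, compound-free enzyme plus substrate as uninhibited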
PAFAH2 inh = inhibitors of human PAFAH2; Q99487; recombinant PAFAH2, FP-rhodamine activity probe, fluorescence polarization; inhibition, % at 3.39 µM; 340,000 compounds, 0.99% hits;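 active = inhibition above the mean over all tested compounds plus 3 SD, cut at about 30% in these data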;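 also: inhibitors block probe labeling of enzyme so polarization drops; 0% = enzyme with DMSO and 100% = wells lacking PAFAH2 protein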
* hit, by the source's call; nt = no result given. A selection: hits, their analogues and other compounds. The true share with any hit is near 4.8%.

SMILES	NR3A LBD binder	PAFAH1B2 FP inh	pPAFAH FP inh	PAFAH1B3 FP inh	UCH37 inh	PAFAH2 inh
CC(=NNS(=O)(=O)c1ccc(Br)cc1)c1ccc(NC(=O)c2ccc(C)o2)cc1	nt	nt	nt	nt	2	nt
CC(CC(=O)Nc1ccc(N(C)C)cc1)=NNC(=O)c1ccccc1O	nt	nt	nt	nt	-35	nt
COC(=O)c1ccc(Cn2nc(C(F)(F)F)cc2C)cc1	17*	-1	6	-11	0	3
Cc1cccc(NC(=S)N(Cc2cccc(Br)c2)CC2CCC(C(=O)O)CC2)c1 (stereo not given)	1	7	-1	7	1	3
COc1ccc(-n2cc3c(-c4cccc(Br)c4)nnc(C)c3n2)cc1	-10	-8	8	-9	nt	-1
COc1ccc(C=NNC(=O)c2ccccc2)cc1COc1ccc(F)cc1	nt	nt	nt	nt	3	nt
CCOC(=O)Cc1cc(=O)n2[nH]cc(-c3ccc(Cl)cc3)c2n1	0	5	32*	0	-191	4
C=CCOc1ccccc1C=NNC(=O)Cc1ccc(C)cc1	nt	nt	nt	nt	-5	nt
Clc1ccc(NN=Cc2ccncc2)cc1Cl	nt	nt	nt	nt	6	nt
C=CCN1C(=O)/C(=C2/C(=O)N(CC(=O)O)c3ccccc32)SC1=Nc1nccs1	nt	nt	nt	nt	2	nt
Cc1ccc([N+](=O)[O-])cc1S(=O)(=O)NCCc1c(C)[nH]c2c(C)cccc12	33*	4	5	-4	4	4
COc1ccccc1NS(=O)(=O)c1cc(NC(=O)c2ccc(Cl)nc2)ccc1Cl	16*	-31	-21	-54	4	-35
O=C(Nc1ccc(NC(=O)C2CCCCC2)cn1)c1ccco1	16*	2	2	-3	1	2
N/C(=N\OC(=O)CCC1CCCC1)c1ccc([N+](=O)[O-])cc1	5	29*	7	4	nt	13
COc1cccc(-c2sc3ccc(OC)cc3c2-c2ccc(OCCN3CCOCC3)cc2)c1	2	0	17	3	nt	2
N#CC(=NNc1cccc(Cl)c1)C(=O)c1ccccc1	nt	nt	nt	nt	7	nt
CC1=C(C(=O)Nc2ccccc2)C(c2ccc(C)o2)n2c(sc(=Cc3ccco3)c2=O)=N1 (stereo not given)	nt	nt	nt	nt	-1	nt
Cn1c(=O)oc2cc(S(=O)(=O)NCCC(=O)NCCc3ccc(Cl)cc3)ccc21	-4	32*	14	1	-2	-4
Clc1ccc(OCc2nc(-c3ccncc3)no2)cc1	-1	27*	-2	6	1	8
COc1ccc(/C=N/NC(=O)Cc2csc(Nc3cccc(C(F)(F)F)c3)n2)cc1C	22*	-2	-7	-2	nt	-8
Cc1cc(C2C(C#N)=C(N)OC3=C2C(=O)CCC3)c(C)s1 (stereo not given)	-1	5	2	11	3	-30
Cc1ccc(-c2cc(C(=O)Nc3sc4c(c3C(=O)NCc3ccco3)CCC4)[nH]n2)c(O)c1	21*	2	-3	-6	-112	-11
NC(=S)NN=Cc1coc2ccc(F)cc2c1=O	nt	nt	nt	nt	2	nt
Cc1noc(C)c1COc1ccc(C(=O)OCC(=O)c2ccc3c(c2)OCCO3)cc1	11*	4	4	6	5	3
CCOc1cc(C=NO)cc(Br)c1OCc1ccc(Cl)cc1	nt	nt	nt	nt	1	nt
SMILES	NR3A LBD binder	PAFAH1B2 FP inh	pPAFAH FP inh	PAFAH1B3 FP inh	UCH37 inh	PAFAH2 inh
CCSC1=N/C(=C\c2ccc(C)s2)C(=O)S1	13*	-2	-2	-2	2	-2
CC1CC(NS(=O)(=O)c2cccs2)CC(C)(C)C1 (stereo not given)	-1	29*	-3	15	3	8
Cc1nnc(-c2cccc(Br)c2)c2cn(-c3cccc(Br)c3)nc12	-3	-3	32*	-6	nt	2
Cc1cc(NC(=O)Cn2nnc(-c3ccccc3N)n2)no1	26*	4	2	7	-1	7
CC(=O)Nc1ccccc1N(CC(O)Cn1c2ccccc2c2ccccc21)S(=O)(=O)c1ccc(C)cc1 (stereo not given)	13*	-15	-9	-21	-1	-32
COc1ccc(Cn2nnnc2C(c2cc3cccc(C)c3[nH]c2=O)N2CCN(C)CC2)cc1 (stereo not given)	0	29*	6	-1	-16	-4
Cc1[nH]n(-c2ccccc2)c(=O)c1/C=N/NC(=O)c1ccc(O)cc1O	10*	12	11	18	nt	-1
COC(=O)c1cc(C(=O)c2cccc(Cl)c2Cl)cn1C	0	2	25*	5	4	10
NS(=O)(=O)c1ccc(Nc2nc(-c3ccc(O)cc3O)cs2)cc1	15*	15	27*	24	3	11
CC(=NN=C(N)SC1CC(=O)N(c2ccc(Cl)c(Cl)c2)C1=O)c1cccs1 (stereo not given)	nt	nt	nt	nt	10	nt
Cc1cccc(-n2c(-c3ccncc3)n[nH]c2=S)c1C	-7	4	30*	8	2	-5
COc1ccc(-c2nnc(SCC(=O)NN=Cc3ccccc3C(=O)O)n2-c2ccccc2)cc1	nt	nt	nt	nt	1	nt
COC(=O)NN=Cc1ccc(Oc2ccccc2)cc1	nt	nt	nt	nt	2	nt
O=C(C[C@H]1C/C=C\C[C@@H](Cc2ccc(F)cc2)C(=O)OC[C@H]2CCCN2C1=O)N[C@H](CO)Cc1ccccc1	0	28*	-6	-6	2	7
COc1ccc(/C=C2\SC(=O)N(CCC(=O)Nc3ccc(S(=O)(=O)Nc4nccs4)cc3)C2=O)cc1	11*	-24	-39	-57	6	-67
COc1ccc(CCNC(=O)c2ccc(CSc3ccccc3)o2)cc1	-2	16	25*	0	2	-4
O=C(NN=Cc1ccncc1)c1cccc(S(=O)(=O)Nc2ccc(Cl)cc2)c1	nt	nt	nt	nt	5	nt
Cc1nc(N2CCC(C)CC2)c2c(C)c(C(=O)Nc3cccc(C(F)(F)F)c3)sc2n1	12*	-15	-2	-25	-50	-31
Cc1nn(-c2ccc(F)cc2)c(Cl)c1/C=C/C(=O)OCC(=O)Nc1ccc(F)cc1F	2	1	-1	-3	4	14
CC(=NNC(=O)COc1ccc(C#N)cc1)c1ccccc1OC(F)F	nt	nt	nt	nt	3	nt
Cc1cnc(C(=O)OCC(=O)Nc2cc(Cl)cc(Cl)c2)cn1	13*	0	-2	8	3	-1
Cc1[nH]c2c(C)cccc2c1CCNS(=O)(=O)c1cccc([N+](=O)[O-])c1	30*	-1	0	6	2	1
COc1ccccc1N1CCN(N=C/C(Br)=C/c2ccccc2)CC1	nt	nt	nt	nt	6	nt
O=C1CCCN1C(=O)CSc1nnnn1-c1cccc(F)c1	3	10	-1	13	2	28
Cc1ccsc1C=NNC(=O)Cn1nnc2ccccc21	nt	nt	nt	nt	3	nt
CCOc1cc(/C=C(/C#N)c2ccc(F)cc2)ccc1OCc1ccc(C(=O)O)o1	0	32*	9	-1	10	-5
O=C1/C(=C/c2ccncc2)SC(=S)N1Cc1ccccc1	21*	6	1	4	5	-2
CC(C)(C)NC(=O)NC(=O)CSc1ccc(S(=O)(=O)N2CCCCC2)cn1	0	27*	0	2	3	9
S=c1[nH]nc(CSCc2ccccc2Cl)n1-c1ccccc1	1	6	27*	-1	2	-2
